# Source: PubChem
# STEP inh – blocks human striatal-enriched tyrosine phosphatase | P54829 | recombinant STEP, OMFP fluorogenic substrate, fluorescence | inhibition, % at 20 µM | hit rate 0.25% among 360,000;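 active = inhibition at 20 µM, scaled per plate between control wells, above about 37%, limit read from the data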;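 also: 0% = DMSO with enzyme and substrate and 100% = substrate only without enzyme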
#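 Material: STEP (striatal-enriched tyrosine phosphatase) enzyme, cell-free | Medium: 50 mM Bis-Tris pH 6.0 with 2.5 mM DTT and 0.005% Tween 20 | Read-out: Percent inhibition scaled to no-enzyme and uninhibited-enzyme controls, plate-pattern corrected | Signal: Fluorescence read at 480 nm ex / 540 nm em | Times: 20 min reaction, room temperature, in the dark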
# Scp-1 inhibitor – blocks human Scp-1 phosphatase activity; AID 493091; inhibition, % at 20 µM; Q9GZU7; hit rate 0.88% among 340,000; Recombinant Scp1, phosphopeptide, malachite green phosphate absorbance;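 active = inhibition above about 50% at 20 µM, limit read from the data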;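 also: plate controls were DMSO wells with enzyme for no effect and wells lacking enzyme for full effect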
#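 Times: enzyme reaction 45 min at room temperature, colour 5 min, stabilisation 30 min. Material: SCP-1 catalytic fragment, aa 76-261. Medium: Acidic Tris acetate buffer with magnesium and detergent. Signal: colorimetric free-phosphate detection, absorbance 630 nm. Read-out basis: % inhibition of SCP-1 phosphate liberation. Reagent: Phosphorylated 17-residue peptide substrate.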
# Rpn11 inh – blocks the human proteasome subunit Rpn11; human 26S proteasome, Ub4-pepOG fluorescence polarization; 20S core pre-blocked with epoxomicin; hit rate 0.59% among 360,000; inhibition, % at 20 µM; O00487;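 active = inhibition at 20 µM, scaled to each plate's controls, above about 33%, limit read from the data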
# LMPTP block – LMPTP (human) inhibition | P24666 | recombinant LMPTP-A, OMFP fluorogenic substrate, fluorescence intensity | inhibition, % at 20 µM | hit rate 0.22% among 360,000 | AID 651560;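 active = compounds that cut the enzyme signal by at least half of the control window in the single-dose screen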;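 also: plate controls were DMSO wells with enzyme plus substrate for no effect and substrate without enzyme for full effect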
#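 test system = LMPTP-A | amount = 0.625 nM LMPTP-A final | reagent = fluorogenic phosphatase substrate OMFP at 400 µM final | incubation = 50 min at room temperature | benchmarks = no-enzyme low control, uninhibited high control | medium = Bis-Tris pH 6.0, DTT, detergent | signal = fluorescence intensity of OMFP turnover product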
# DNMT1 inh – inhibitors of human DNMT1 | P26358 | hit rate 0.83% among 360,000 | inhibition (reported as % activation of signal), % at 10 µM | DNMT1 molecular beacon, Hinp1I cleavage, fluorescence | AID 588458; in the data active = inhibition above about 50%
# Target sequence (P26358 504-1616 limits assumed): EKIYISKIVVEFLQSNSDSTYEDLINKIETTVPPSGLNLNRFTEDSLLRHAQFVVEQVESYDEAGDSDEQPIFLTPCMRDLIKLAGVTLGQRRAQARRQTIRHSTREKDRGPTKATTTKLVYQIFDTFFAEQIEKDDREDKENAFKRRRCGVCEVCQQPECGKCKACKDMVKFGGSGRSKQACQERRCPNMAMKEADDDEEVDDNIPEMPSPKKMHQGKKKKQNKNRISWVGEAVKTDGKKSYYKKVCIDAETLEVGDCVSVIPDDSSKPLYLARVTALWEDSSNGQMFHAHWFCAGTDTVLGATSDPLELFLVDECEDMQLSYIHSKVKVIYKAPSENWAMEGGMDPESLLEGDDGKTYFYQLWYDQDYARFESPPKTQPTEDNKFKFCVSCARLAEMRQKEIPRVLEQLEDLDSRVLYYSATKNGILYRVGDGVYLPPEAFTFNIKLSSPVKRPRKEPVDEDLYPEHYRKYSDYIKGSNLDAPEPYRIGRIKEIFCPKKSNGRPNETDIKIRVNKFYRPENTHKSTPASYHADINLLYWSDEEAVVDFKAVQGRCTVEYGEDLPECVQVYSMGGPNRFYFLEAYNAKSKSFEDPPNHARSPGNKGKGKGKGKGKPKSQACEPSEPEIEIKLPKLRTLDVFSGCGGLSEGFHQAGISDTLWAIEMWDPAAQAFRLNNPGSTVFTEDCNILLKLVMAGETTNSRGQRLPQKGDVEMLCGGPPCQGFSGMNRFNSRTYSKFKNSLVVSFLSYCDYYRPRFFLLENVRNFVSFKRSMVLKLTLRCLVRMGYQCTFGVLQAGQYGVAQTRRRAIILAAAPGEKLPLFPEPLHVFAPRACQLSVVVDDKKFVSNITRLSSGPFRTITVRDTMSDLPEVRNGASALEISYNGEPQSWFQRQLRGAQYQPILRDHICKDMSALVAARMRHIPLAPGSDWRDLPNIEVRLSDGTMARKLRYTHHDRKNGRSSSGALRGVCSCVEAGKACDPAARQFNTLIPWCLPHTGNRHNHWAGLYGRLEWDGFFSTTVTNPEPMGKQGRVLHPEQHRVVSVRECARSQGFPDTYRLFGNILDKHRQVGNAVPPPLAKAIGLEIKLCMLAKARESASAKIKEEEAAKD
# * marks the source's active call; other numbers are inactive results; x = no result shown; + = active, no number; ! = repeats disagree. Hits are enriched below; roughly 2% of the tested compounds scored in any of these assays.
SMILES,STEP inh,Scp-1 inhibitor,Rpn11 inh,LMPTP block,DNMT1 inh
O=C1CC(=O)N(Cc2cccs2)C(=O)N1,0.9,-2.9,35.9,-0.1,-8.9
CCC(=O)NC(NC(=S)Nc1c(C)n(C)n(-c2ccccc2)c1=O)C(Cl)(Cl)Cl (stereo unspecified),-2.2,-6.5,-1.9,-0.9,-6.1
Cc1ccoc1C(=O)NCCNC(=O)c1occc1C,1.4,6.0,-7.3,-1.0,1.4
O=C(NCCN1CCCC1)c1ccc(Cn2c(=S)[nH]c3cc4c(cc3c2=O)OCO4)cc1,3.7,0.4,18.7,54.3*,33.1
CC(C)(C)NC(=O)C(Cc1ccccc1)N1C(=O)c2ccccc2C1=O (stereo unspecified),-0.4,-3.7,-3.2,0.4,-0.3
CCN(CC)S(=O)(=O)c1ccc(C(=O)NN(C)C2=NS(=O)(=O)c3ccccc32)cc1,0.1,6.0,0.3,-0.9,-4.5
C#CCOCCOCCOCCNc1nc(N2CCN(C(=O)CCCCCCCCCCNC(=O)Cn3cc(C[C@@H](C)O)nn3)CC2)nc(N2CCN(C(=O)CCCCCCCCCCNC(=O)[C@H](CCCN=C(N)N)n3cc(C[C@@H](C)CC)nn3)CC2)n1,5.3,25.0,84.1*,13.4,-108.0
CCOC(=O)C1CCN(C(=O)Nc2ccc3nc(-c4ccco4)c(-c4ccco4)nc3c2)CC1,68.5*,67.3*,-15.3,79.9*,112.7*
NC(=S)Cc1nc(-c2ccccc2)cs1,4.1,4.0,33.4,0.0,50.4*
Cc1ccc(C(=O)C[n+]2ccc(Cc3ccccc3)cc2)cc1,-3.7,-1.7,2.5,-1.0,-3.1
Cc1c(C(=O)OCC(=O)N(C)c2ccccc2)oc2ccccc12,-1.0,-10.0,-0.6,1.6,-1.9
Cc1cccc(C)c1N1C(=O)[C@@H]2C(c3ccccc3Cl)=NO[C@@H]2C1=O,0.6,-6.2,-11.4,0.9,-0.9
Cc1cc(N)ccc1N1CCCC1,24.0,3.2,90.1*,68.0*,83.4*
COc1ccc(OC)c(S(=O)(=O)N2CCC(C(=O)NCc3ccc4c(c3)OCO4)CC2)c1,-0.5,-9.6,3.1,0.3,-2.1
COc1ccc(NC(=O)CNS(=O)(=O)c2ccc(Cl)cc2)cc1,-0.5,3.0,-1.2,-0.2,0.9
CN(C)CCNC(=O)c1cccc2nc3cccc(F)c3nc12,-0.1,-4.7,3.7,0.2,55.1*
COc1ccccc1CNc1nc(NCc2cccc(OC)c2OC)c2sccc2n1,1.6,x,7.8,37.1,-6.0
COc1cc(/C=C2\CCc3c2nc2ccccc2c3C(=O)O)cc(OC)c1OC,41.9*,70.5*,-19.4,8.5,96.9*
COc1ccc(N/C=C\C(=O)c2ccc3ccccc3c2)cc1,2.3,-4.7,8.4,-0.7,34.4
O=C(CN1CCc2ccccc2C1)NC1CCCC1,0.3,-0.9,-1.2,0.4,-5.3
O=C(NCCc1ccc(Cl)cc1)C1COc2ccccc2O1 (stereo unspecified),0.2,0.9,-2.9,1.5,-1.9
COc1ccc(CNC(=O)CCS(=O)(=O)c2ccc3c(c2)NC(=O)CS3)cc1,-0.7,-1.1,-0.4,-0.2,1.2
CCN1/C(=C/c2ccc3cccc(C)c3[n+]2CC)Sc2ccccc21,3.0,41.0,75.4*,34.4,8.2
O=C(N/N=C/c1ccc2c(c1)OCO2)c1cc(-c2ccccc2)nc2ccccc12,-1.3,-0.8,32.9,0.8,-4.5
O=c1nc2s/c(=C\c3ccco3)c(=O)n2nc1Cc1ccc(F)cc1,-1.2,77.4*,-5.4,0.1,3.0
SMILES,STEP inh,Scp-1 inhibitor,Rpn11 inh,LMPTP block,DNMT1 inh
CC(C)Nc1ccc(Nc2ccnc3cc4ccccc4cc23)cc1,3.8,-4.0,-20.9,22.2,65.9*
c1ccc(-c2nc(NCCCn3ccnc3)c3ccccc3n2)cc1,1.1,14.4,2.2,57.3*,0.5
O=C(Nc1ccc2nc(-c3ccco3)c(-c3ccco3)nc2c1)N1CCCCCC1,x,88.0*,x,x,x
COc1ccccc1CNc1nc(NCc2cnc(C)cn2)c2sccc2n1,-0.3,x,9.6,79.9*,3.4
CC(C)(C)OC(=O)C[C@H]1C/C=C\C[C@H](CC(=O)NCCO)C(=O)NC[C@@H](c2ccccc2)OC1=O,-0.1,-2.3,-3.9,-0.7,11.1
CCCCCCNC(=O)N[C@@H](C(=O)NCCC[C@H]1CN2C(=NC[C@@H]2Cc2ccccc2)N1CCc1cccc(OC)c1)C(C)C,x,92.0*,x,x,x
OCCN1CCN(C(=S)Nc2ccc(SC(F)F)cc2)CC1,3.9,-10.7,-2.3,-1.7,2.1
CC(C)C[C@H]1CNC(=O)C(=O)N1C[C@H]1CCCN1C[C@H](CC(C)C)N1C[C@H](Cc2ccccc2)N(CCc2ccccc2)C(=O)C1=O,-2.2,x,-10.6,0.6,-8.9
CCC(COC)Oc1cc(NCc2ccccc2)c2ncn(C(C)C)c2c1 (stereo unspecified),-1.1,-5.0,8.3,3.3,54.0*
CCC/C(C#Cc1cc(OC)cc(OC)c1)=C1/c2ccccc2C(=O)N1c1ccccc1,-2.0,-6.5,14.4,0.3,-0.7
O=c1ccc2[n+]([O-])c3ccc(O)cc3oc-2c1,11.4,30.9,-27.1,2.8,57.5*
CCOc1cc(/C=C(/C#N)c2nc3ccccc3[nH]2)ccc1Oc1ccc([N+](=O)[O-])cn1,-0.5,-1.0,16.8,2.2,34.9
COC(=O)C1=C(C)N(Cc2ccccc2)C(=NCCc2cccnc2)N[C@H]1c1ccc(Br)cc1,-0.9,57.1*,-5.4,2.9,13.4
CN(C)c1ccccc1-c1cc(NC=O)c2ncc(-c3cccc(C(F)(F)F)c3)n2c1,-156.9,x,-239.7,-5.3,+
N#Cc1c(-c2ccc(Cl)cc2)cc(-c2cccs2)nc1SCC(=O)O,97.8*,89.7*,13.5,91.6*,9.4
CCOC(=O)C1CCCN(C2=NC(=O)/C(=C/c3ccc(OC)cc3)S2)C1 (stereo unspecified),1.2,-1.3,0.4,0.5,-1.3
O=C(NCc1cc(Cl)cc(Cl)c1)c1csc([C@@H]2O[C@H](CO)[C@H](O)[C@H](O)[C@H]2O)n1,-4.4,x,-10.4,1.2,11.2
